Test results published in ChEMBL document CHEMBL3870320, “Yakushinamides, Polyoxygenated Fatty Acid Amides That Inhibit HDACs and SIRTs, from the Marine Sponge Theonella swinhoei” (J Nat Prod, 2016).

Key:
[1] = biological target: T1, NAD-dependent protein deacetylase sirtuin-3, mitochondrial (Homo sapiens) (UniProt Q9NTG7); test: Inhibition of recombinant human His-tagged SIRT3 (118 to 399 residues) expressed in Escherichia coli BL21 (DE3) assessed as formation of amino methyl coumarin from Ac-VSTPVK(Ac)-MCA and NAD measured after 60 mins by fluorescence analysis
T1 sequence (whole entry): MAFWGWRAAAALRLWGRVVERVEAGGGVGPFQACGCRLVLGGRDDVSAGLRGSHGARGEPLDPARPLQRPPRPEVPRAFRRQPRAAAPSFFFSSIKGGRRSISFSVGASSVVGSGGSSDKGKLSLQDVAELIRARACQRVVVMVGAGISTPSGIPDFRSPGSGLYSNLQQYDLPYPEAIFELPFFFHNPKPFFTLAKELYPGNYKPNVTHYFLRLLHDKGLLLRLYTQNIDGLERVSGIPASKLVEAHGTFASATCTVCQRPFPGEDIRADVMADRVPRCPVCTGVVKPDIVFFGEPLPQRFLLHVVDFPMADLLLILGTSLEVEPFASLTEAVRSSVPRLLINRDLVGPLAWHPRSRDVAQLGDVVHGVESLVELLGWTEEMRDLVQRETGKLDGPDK
In short: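 His-tagged recombinant SIRT3 incubated with 100 μM Ac-VSTPVK(Ac)-MCA and NAD (final 1 mM) in 50 mM Tris-HCl pH 9.0, 4 mM MgCl2, 0.2 mM DTT for 60 min at 37 °C. Trypsin (final 20 mg/mL) was added and the mixture held 15 min more at 37 °C. Fluorescence of freed aminomethylcoumarin measured at ex 370/em 460 nm.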

[2] = biological target: T2, NAD-dependent protein deacetylase sirtuin-2 (Homo sapiens) (UniProt Q8IXJ6); test: Inhibition of recombinant human GST-tagged SIRT2 catalytic domain using Ac-RHKK(Ac)-MCA assessed as formation of amino methyl coumarin from Ac-RHKK(Ac)-MCA and NAD measured after 60 mins by fluorescence analysis
T2 sequence (whole entry): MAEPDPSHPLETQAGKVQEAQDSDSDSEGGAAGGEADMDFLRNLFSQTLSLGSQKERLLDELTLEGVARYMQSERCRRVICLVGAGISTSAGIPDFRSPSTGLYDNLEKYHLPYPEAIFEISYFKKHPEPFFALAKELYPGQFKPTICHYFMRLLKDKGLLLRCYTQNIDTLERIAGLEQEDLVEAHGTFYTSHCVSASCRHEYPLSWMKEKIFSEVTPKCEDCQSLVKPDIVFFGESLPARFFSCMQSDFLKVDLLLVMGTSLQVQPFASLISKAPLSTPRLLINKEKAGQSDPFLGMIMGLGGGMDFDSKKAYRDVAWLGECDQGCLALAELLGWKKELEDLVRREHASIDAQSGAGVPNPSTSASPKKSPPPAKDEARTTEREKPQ
In short: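 Recombinant GST-fused SIRT2 catalytic domain with 100 μM Ac-RHKK(Ac)-MCA and NAD (final 1 mM) in 50 mM Tris-HCl pH 9.0, 4 mM MgCl2, 0.2 mM DTT, 60 min at 37 °C. Trypsin (final 20 mg/mL) then added for 15 min at 37 °C. Released aminomethylcoumarin fluorescence read at ex 370/em 460 nm.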

[3] = biological target: Histone deacetylase 4 (Homo sapiens) (UniProt P56524); test: Inhibition of human FLAG-tagged HDAC4 expressed in human 293T cells assessed as formation of amino methyl coumarin from Ac-KGLGK(Ac)-MCA measured after 30 mins by fluorescence analysis; format: cell-based
Sequence of Histone deacetylase 4 (Homo sapiens) (P56524 whole entry): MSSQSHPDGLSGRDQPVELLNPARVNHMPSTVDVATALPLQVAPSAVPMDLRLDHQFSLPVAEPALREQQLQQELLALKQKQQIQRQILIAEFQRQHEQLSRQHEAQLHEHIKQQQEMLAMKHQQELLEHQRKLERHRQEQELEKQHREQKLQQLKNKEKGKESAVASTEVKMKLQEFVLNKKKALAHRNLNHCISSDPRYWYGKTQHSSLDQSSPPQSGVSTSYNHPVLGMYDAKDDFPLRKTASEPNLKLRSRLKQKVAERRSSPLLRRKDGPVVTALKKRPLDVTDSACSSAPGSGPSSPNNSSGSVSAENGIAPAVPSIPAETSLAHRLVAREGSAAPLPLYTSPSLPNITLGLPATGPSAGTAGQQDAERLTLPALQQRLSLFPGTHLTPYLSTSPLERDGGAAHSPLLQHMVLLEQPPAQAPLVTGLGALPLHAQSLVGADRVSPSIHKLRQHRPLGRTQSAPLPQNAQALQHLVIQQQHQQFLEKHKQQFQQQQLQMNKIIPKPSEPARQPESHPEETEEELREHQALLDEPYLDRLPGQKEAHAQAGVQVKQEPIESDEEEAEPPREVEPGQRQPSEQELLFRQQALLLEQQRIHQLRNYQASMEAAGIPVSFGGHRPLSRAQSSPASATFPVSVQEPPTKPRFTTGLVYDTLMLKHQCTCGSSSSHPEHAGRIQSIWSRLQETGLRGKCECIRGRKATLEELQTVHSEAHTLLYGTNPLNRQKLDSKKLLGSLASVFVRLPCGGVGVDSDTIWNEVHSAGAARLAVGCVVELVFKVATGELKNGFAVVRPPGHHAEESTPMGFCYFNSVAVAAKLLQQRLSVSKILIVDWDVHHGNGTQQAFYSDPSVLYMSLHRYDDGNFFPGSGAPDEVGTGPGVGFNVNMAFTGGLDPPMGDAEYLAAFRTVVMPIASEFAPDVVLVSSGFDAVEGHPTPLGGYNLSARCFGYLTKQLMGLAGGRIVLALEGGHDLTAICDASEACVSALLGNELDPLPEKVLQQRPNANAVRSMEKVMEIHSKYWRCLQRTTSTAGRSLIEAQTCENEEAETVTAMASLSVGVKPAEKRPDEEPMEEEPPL

[4] = biological target: Histone deacetylase 1 (Homo sapiens) (UniProt Q13547); test: Inhibition of human FLAG-tagged HDAC1 expressed in human 293T cells assessed as formation of amino methyl coumarin from Ac-KGLGK(Ac)-MCA measured after 30 mins by fluorescence analysis; format: cell-based
Sequence of Histone deacetylase 1 (Homo sapiens) (Q13547 whole entry): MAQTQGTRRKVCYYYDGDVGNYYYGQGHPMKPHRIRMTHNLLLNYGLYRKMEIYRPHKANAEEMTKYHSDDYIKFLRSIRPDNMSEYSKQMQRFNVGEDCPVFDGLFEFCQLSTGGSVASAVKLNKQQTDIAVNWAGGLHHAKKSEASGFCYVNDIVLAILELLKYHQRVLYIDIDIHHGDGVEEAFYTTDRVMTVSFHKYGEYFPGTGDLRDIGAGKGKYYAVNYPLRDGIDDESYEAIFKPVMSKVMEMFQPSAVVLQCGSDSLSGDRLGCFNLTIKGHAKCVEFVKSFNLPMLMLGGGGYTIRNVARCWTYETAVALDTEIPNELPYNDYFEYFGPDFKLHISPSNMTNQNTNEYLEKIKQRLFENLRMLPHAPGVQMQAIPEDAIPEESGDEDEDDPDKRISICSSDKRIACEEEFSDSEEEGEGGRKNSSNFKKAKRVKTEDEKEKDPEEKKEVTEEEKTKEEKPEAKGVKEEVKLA

[5] = biological target: T3, NAD-dependent protein deacetylase sirtuin-1 (Homo sapiens) (UniProt Q96EB6); test: Inhibition of recombinant human SIRT1 expressed in Escherichia coli BL21 (DE3) assessed as formation of amino methyl coumarin from Ac-RHKK(Ac)-MCA and NAD measured after 60 mins by fluorescence analysis
T3 sequence (whole entry): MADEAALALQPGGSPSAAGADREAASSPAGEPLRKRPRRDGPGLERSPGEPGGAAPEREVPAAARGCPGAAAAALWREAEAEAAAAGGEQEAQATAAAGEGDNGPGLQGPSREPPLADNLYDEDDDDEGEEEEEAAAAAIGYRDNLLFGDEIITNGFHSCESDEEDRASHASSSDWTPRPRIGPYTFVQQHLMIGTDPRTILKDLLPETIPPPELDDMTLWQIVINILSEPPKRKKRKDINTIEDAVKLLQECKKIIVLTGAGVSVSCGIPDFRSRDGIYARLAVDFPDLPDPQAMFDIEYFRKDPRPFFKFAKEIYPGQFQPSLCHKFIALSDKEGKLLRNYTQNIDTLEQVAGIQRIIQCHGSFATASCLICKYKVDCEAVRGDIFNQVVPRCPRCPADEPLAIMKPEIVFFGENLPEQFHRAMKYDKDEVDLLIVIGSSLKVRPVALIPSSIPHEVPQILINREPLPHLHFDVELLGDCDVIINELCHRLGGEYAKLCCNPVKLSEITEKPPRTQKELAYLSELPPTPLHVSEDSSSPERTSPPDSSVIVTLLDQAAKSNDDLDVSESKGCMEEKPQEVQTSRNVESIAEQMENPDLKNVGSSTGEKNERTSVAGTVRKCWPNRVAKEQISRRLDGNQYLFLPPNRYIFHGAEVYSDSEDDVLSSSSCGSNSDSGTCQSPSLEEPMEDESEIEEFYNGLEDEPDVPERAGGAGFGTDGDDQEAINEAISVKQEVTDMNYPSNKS
In short: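 SIRT1 was expressed from pCold TF in E. coli BL21 (DE3) with 0.3 mM IPTG at 16 °C for 24 h, and the (His)6 protein was purified by nickel affinity then anion exchange. Assay used 100 μM Ac-RHKK(Ac)-MCA and 1 mM NAD (final) in Tris-HCl pH 9.0 buffer for 60 min at 37 °C. Trypsin was added for 15 min, and fluorescence was read at ex 370/em 460 nm.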

[6] = biological target: T4, Protein deacetylase HDAC6 (Homo sapiens) (UniProt Q9UBN7); test: Inhibition of human FLAG-tagged HDAC6 expressed in human 293T cells assessed as formation of amino methyl coumarin from Ac-KGLGK(Ac)-MCA measured after 30 mins by fluorescence analysis; format: cell-based
T4 sequence (whole entry): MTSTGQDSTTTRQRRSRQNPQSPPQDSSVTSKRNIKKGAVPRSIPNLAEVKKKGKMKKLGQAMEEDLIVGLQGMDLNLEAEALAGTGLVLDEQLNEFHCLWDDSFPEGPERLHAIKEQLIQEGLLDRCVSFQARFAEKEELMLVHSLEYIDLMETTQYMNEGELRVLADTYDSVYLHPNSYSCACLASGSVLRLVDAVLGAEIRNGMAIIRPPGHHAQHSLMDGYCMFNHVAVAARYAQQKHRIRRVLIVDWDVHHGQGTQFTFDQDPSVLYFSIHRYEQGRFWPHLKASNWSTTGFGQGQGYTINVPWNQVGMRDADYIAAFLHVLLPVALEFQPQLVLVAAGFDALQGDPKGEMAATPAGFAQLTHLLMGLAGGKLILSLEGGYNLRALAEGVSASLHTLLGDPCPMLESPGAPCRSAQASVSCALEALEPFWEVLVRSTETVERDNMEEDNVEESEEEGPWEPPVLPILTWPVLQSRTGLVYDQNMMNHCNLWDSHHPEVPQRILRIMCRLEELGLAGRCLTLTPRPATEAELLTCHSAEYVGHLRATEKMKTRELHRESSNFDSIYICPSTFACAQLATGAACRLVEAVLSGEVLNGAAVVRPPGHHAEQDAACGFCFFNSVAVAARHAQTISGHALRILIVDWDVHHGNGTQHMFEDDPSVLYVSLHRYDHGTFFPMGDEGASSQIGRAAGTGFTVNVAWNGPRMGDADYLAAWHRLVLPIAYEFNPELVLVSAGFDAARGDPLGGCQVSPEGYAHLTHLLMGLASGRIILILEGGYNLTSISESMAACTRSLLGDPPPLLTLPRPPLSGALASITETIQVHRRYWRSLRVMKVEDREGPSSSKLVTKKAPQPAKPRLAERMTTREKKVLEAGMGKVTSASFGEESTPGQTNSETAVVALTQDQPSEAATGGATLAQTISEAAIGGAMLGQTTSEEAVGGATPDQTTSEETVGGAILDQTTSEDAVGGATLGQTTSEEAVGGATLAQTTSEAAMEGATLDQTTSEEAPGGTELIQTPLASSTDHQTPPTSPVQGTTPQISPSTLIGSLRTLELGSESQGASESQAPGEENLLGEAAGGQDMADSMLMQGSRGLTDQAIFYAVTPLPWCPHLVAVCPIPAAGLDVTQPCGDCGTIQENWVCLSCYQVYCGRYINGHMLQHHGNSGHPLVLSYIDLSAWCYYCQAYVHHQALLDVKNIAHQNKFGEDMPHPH

IC50 [1] [µM]	IC50 [2] [µM]	IC50 [3] [µM]	IC50 [4] [µM]	IC50 [5] [µM]	IC50 [6] [µM]	Structure (SMILES)
78	150	75	29	34	52	CCCCCC[C@@H](C)[C@@H](CCCCCCCC(O)CCCC[C@@H](OC(C)=O)[C@@H](OC(C)=O)[C@H](CCCCCCC(=O)N1CCC[C@H]1C(=O)OC)OC(C)=O)OS(=O)(=O)O (some centres not stated)
79	> 200	> 200	26	16	> 200	CCCCCCC[C@@H](C)C[C@@H](O)CCCCCCC[C@@H](CCCC[C@@H](OC(C)=O)[C@@H](OC(C)=O)[C@H](CCCCCCC(=O)N1CCC[C@H]1C(=O)OC)OC(C)=O)OS(=O)(=O)O
